{"source": "paper PMC12804367", "about": "(ESMO Open, 2025)", "assay": "Plasma pharmacokinetics", "format": "in vivo, human", "procedure,_shortened": "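Dose-escalation patients had blood drawn predose and 0.5, 1, 2, 3, 4, 6 and 24 h post-dose on cycle 1 day 1, and on cycle 1 day 8 for once-daily dosing only. Plasma parameters came from noncompartmental analysis in patients with evaluable plasma concentration data. Values are geometric means with geometric CV%, plus day 8/day 1 accumulation ratios of Cmax and AUC0-24.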", "key": {"[1]": {"settings": "cycle 1 day 1, 16 mg o.d., individual values (N = 2)"}, "[2]": {"settings": "cycle 1 day 1, 20 mg o.d., N = 6, geometric mean (CV%)"}, "[3]": {"settings": "cycle 1 day 1, 24 mg intermittent, N = 4, geometric mean (CV%)"}, "[4]": {"settings": "cycle 1 day 1, 28 mg intermittent, N = 3, geometric mean (CV%)"}, "[5]": {"settings": "cycle 1 day 8, 16 mg o.d., N = 3, geometric mean (CV%)"}, "[6]": {"settings": "cycle 1 day 8, 20 mg o.d., N = 6, geometric mean (CV%)"}}, "note": "“And” between values parts separate entries of the source, which are not always exact repeats. Identical values can stand only once. “Also recorded” adds a separate entry of the source. Marks after values point to notes of the source that are not given here."}
{"compound": "C[C@]1(O)C[C@@](N)(c2ccc(-c3nc4n(c3-c3ccccc3)COc3ccncc3-4)cc2)C1", "note": "[TAS-117]", "values": [{"measurement": "Total exposure per week, 16 mg o.d. compared with 24-mg intermittent dosing", "setting": "16 mg o.d.", "result": "higher total exposure per week"}, {"measurement": "AUC0-24", "setting": "[1]", "result": "180.7 ng·h/mL and 244.3 ng·h/mL"}, {"measurement": "AUC0-last", "setting": "[1]", "result": "180.7 ng·h/mL and 244.3 ng·h/mL"}, {"measurement": "Cmax", "setting": "[1]", "result": "12.8 ng/mL and 14.5 ng/mL"}, {"measurement": "Tmax", "setting": "[1]", "result": "3.05 h and 20.88 h"}, {"measurement": "AUC0-24", "setting": "[2]", "result": "333 (34.7) ng·h/ml"}, {"measurement": "AUC0-last", "setting": "[2]", "result": "333 (34.7) ng·h/ml"}, {"measurement": "Cmax", "setting": "[2]", "result": "21.5 (29.2) ng/ml"}, {"measurement": "Tmax", "setting": "cycle 1 day 1, 20 mg o.d., N = 6, median (range)", "result": "2.06 (1.15-6.42) h"}, {"measurement": "AUC0-24", "setting": "[3]", "result": "412.8 (30.6) ng·h/ml"}, {"measurement": "AUC0-last", "setting": "[3]", "result": "290.5 (86) ng·h/ml"}, {"measurement": "Cmax", "setting": "[3]", "result": "23.2 (33.9) ng/ml"}, {"measurement": "Tmax", "setting": "cycle 1 day 1, 24 mg intermittent, N = 4, median (range)", "result": "2 (1.98-3.65) h"}, {"measurement": "AUC0-last", "setting": "[4]", "result": "426.3 (180.7) ng·h/ml"}, {"measurement": "Cmax", "setting": "[4]", "result": "48.1 (35.9) ng/ml"}, {"measurement": "Tmax", "setting": "cycle 1 day 1, 28 mg intermittent, N = 3, median (range)", "result": "2 (0.92-5.65) h"}, {"measurement": "AUC0-24", "setting": "cycle 1 day 1, 28 mg intermittent, individual values (n = 2)", "result": "754.4 ng·h/mL and 961.1 ng·h/mL"}, {"measurement": "AUC0-last", "setting": "[5]", "result": "231.7 (157.2) ng·h/ml"}, {"measurement": "Cmax", "setting": "[5]", "result": "33.3 (34.3) ng/ml"}, {"measurement": "Tmax", "setting": "cycle 1 day 8, 16 mg o.d., N = 3, median (range)", "result": "4.08 (2-5.5) h"}, {"measurement": "AUC0-24", "setting": "cycle 1 day 8, 16 mg o.d., individual value (n = 1)", "result": "811.3 ^b ng·h/ml"}, {"measurement": "AUC0-24", "setting": "[6]", "result": "924 (54.5) ng·h/ml"}, {"measurement": "AUC0-last", "setting": "[6]", "result": "924 (54.5) ng·h/ml"}, {"measurement": "Cmax", "setting": "[6]", "result": "60.1 (58.8) ng/ml"}, {"measurement": "Tmax", "setting": "cycle 1 day 8, 20 mg o.d., N = 6, median (range)", "result": "2.33 (1.02-5.58) h"}, {"measurement": "Exposure versus dose", "setting": "dose range 16-28 mg, cycle 1 day 1 and day 8", "result": "generally increased with increasing doses; also recorded: dose-dependent increases"}]}
